Experimental data: article PMC6800648 (Cell chemical biology, 2019)
Values joined by “and” are separate entries in the source; they are usually repeats but may differ in a detail not shown here. Equal values may be shown once. Square brackets hold non-standard residues; d marks the D form. Peptide text beside a SMILES is read from it. * marks the point of attachment. Lys(Me,2-norbornyl) = CN(CCCC[C@H](N)C(=O)O)C1CC2CCC1C2; Benzoyl(4-tBu) = CC(C)(C)c1ccc(C(=O)*)cc1; Lys(Et2) = CCN(CC)CCCC[C@H](N)C(=O)O

Columns and labels:
[1] = tested on: CBX7 chromodomain; conditions: ref Stuckey et al., 2016a, 2016b; cited from earlier work
[2] = target: T1, CBX7 chromodomain (Homo sapiens, UniProt O95931); assay: Electrophoretic mobility shift assay; assay type: biochemical; conditions: for binding to CBX7 by Coomassie stain (higher molecular weight band shifts): EMSA gel; for effect on FAM-dsDNA binding to CBX7: EMSA, 150 mM CBX7 and 100 nM FAM-dsDNA probe, 1:3 ratio of compound to CBX7
T1 sequence (O95931 1-62): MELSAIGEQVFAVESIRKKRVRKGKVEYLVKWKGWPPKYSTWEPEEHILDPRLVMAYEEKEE
In short: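 Buffer: 25 mM Tris-HCl pH 7.4, 100 mM NaCl, 0.05% Tween-20, 2 mM DTT. Compound runs used 150 µM CBX7 with 100 nM FAM-DNA probe and 50 µM test compound (0.3% DMSO); protein-only runs used a three-fold CBX7 series. Binding 20 min on ice. Native 10% Tris-glycine gel at 100 V, 4°C, 90 min in the dark. FAM fluorescence imaged, then Coomassie-stained.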

[3] = target: T2, CBX7 and RING1B (Mus musculus, UniProt Q8VDS3); assay: ChIP-qPCR / ChIP-seq in mESCs; assay type: cell-based; conditions: 4 hours, 20 μM
T2 sequence (Q8VDS3 1-158): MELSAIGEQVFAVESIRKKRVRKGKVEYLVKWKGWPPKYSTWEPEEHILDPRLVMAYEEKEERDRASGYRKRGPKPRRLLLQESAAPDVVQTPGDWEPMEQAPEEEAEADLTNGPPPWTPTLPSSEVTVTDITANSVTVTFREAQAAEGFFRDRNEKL
T2 sequence (Q9CQJ4 2-336 partner limits assumed): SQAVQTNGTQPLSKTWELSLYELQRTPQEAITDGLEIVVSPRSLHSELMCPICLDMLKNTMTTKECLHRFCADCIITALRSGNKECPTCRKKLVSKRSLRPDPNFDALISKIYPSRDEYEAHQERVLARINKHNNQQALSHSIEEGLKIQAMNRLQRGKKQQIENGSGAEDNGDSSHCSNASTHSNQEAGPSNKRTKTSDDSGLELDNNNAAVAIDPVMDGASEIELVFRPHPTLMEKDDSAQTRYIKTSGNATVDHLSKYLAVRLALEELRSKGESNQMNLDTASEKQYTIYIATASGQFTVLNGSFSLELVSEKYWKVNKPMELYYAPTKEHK

[4] = target: T3, CBX7 (Mus musculus, UniProt Q8VDS3); assay: Polycomb in-vivo Assay; assay type: cell-based
T3 sequence (Q8VDS3 2-69 limits assumed): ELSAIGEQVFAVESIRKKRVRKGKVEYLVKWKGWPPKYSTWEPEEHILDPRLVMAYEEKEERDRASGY

[5] = tested on: Polycomb target genes; assay: RT-qPCR mRNA expression in HEK293 cells; assay type: cell-based, human; conditions: for effect on transcription of Polycomb target genes: HEK293, 6 μM and 20 μM, 2 days
In short: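 HEK293 cells were treated with test compounds at 6 µM and 20 µM for 2 days. RNA was reverse-transcribed and Polycomb target transcripts were quantified by qPCR with ~100–150 bp amplicons.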

[6] = target: T1, CBX7 chromodomain; assay: Fluorescence polarization; assay type: biochemical; conditions: for enhancement in CBX7 affinity for FAM-dsDNA: 1:3 ratio of compound to protein titration; for allosteric modulator class of oligonucleotide binding: FP data fit to the Stockton/Ehlert allosteric binding model; for α (factor of enhancement of CBX7 affinity for the DNA probe): Stockton/Ehlert allosteric binding model, 1:3 compound to CBX7, 100 nM FAM-dsDNA
In short: (§1)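 Buffer: 25 mM Tris-HCl pH 7.4, 100 mM NaCl, 0.05% Tween-20, 2 mM DTT; 100 nM FAM-dsDNA or FAM-ANRIL-RNA; 0.2% DMSO; 30 min at RT. Compound titration: eight-point three-fold series from 100 µM with 30 µM CBX7 chromodomain. Ratio mode: CBX7 and test compound co-diluted at fixed 3:1 from 300 µM/100 µM. Polarisation normalised to a no-protein control; α fitted by the Stockton-Ehlert allosteric model.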

[7] = tested on: mESCs; assay: CellTiter-Glo viability assay in mESCs; assay type: cell-based, mouse; conditions: 48 hr
In short: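 Mouse ES cells, 5,000 per well, exposed in technical triplicate for 48 hr at 37°C to a ten-point three-fold dilution series prepared from 50 mM DMSO stocks (0.2% DMSO final). Media-only wells served as negative controls. After equilibrating at room temperature, CellTiter-Glo was added, with 2 min shaking and 10 min settling, then luminescence read.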

[8] = target: T1, CBX7 chromodomain; assay: Fluorescence polarization; assay type: biochemical
In short: as §1

[9] = tested on: CBX6 chromodomain; assay: Isothermal titration calorimetry; assay type: binding; conditions: from ITC Kd values
In short: (§2)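 ITC at 25 °C in 25 mM Tris-HCl pH 7.5, 150 mM NaCl, 2 mM β-mercaptoethanol. Typically 50 µM chromodomain in cell, 0.5 mM test compound in syringe (10:1 kept). Protein quantified by Edelhoch, compound by mass. One 0.2 µl injection then 26 × 1.5 µl injections at 180 s spacing; first point discarded. Kd from one-site nonlinear least-squares fit.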

[10] = tested on: CBX2 chromodomain; assay: Isothermal titration calorimetry; assay type: binding; conditions: from ITC Kd values
In short: as §2

[11] = target: T4, CBX7 chromodomain (Homo sapiens, UniProt O95931); assay: Isothermal titration calorimetry; assay type: binding; conditions: ITC
T4 sequence (O95931 8-62): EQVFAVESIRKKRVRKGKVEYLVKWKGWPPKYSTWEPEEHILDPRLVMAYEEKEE
In short: as §2

[12] = target: T5, CBX7 (Mus musculus, UniProt Q8VDS3); assay type: cell-based; conditions: TetOFF reporter cell line; UNC4976 compared to UNC3866 treatment
T5 sequence (Q8VDS3 1-158): T2 sequence (Q8VDS3 1-158)

[13] = tested on: CDYL2 chromodomain; assay: Isothermal titration calorimetry; assay type: binding; conditions: from ITC Kd values
In short: as §2

[14] = tested on: SUZ12 and H3K27me3; assay: Capture ChIP-seq in mESCs, SUZ12 and H3K27me3; assay type: cell-based, mouse
[15] = Stockton/Ehlert allosteric binding model, 1:3 compound to CBX7, 100 nM FAM-ANRIL-RNA

SMILES | binding to CBX7 by Coomassie stain (higher molecular weight band shifts) [2] | effect on FAM-dsDNA binding to CBX7 [2] | CBX7 and RING1B binding at PRC1 target TSSs [3] | EC50 [4] | effect on transcription of Polycomb target genes [5] | enhancement in CBX7 affinity for FAM-dsDNA [6] | allosteric modulator class of oligonucleotide binding [6] | α (factor of enhancement of CBX7 affinity for the DNA probe) [6] | also measured
CCN(CC)CCCC[C@H](NC(=O)[C@H](CC(C)C)NC(=O)[C@H](C)NC(=O)[C@H](Cc1ccccc1)NC(=O)c1ccc(C(C)(C)C)cc1)C(=O)N[C@@H](CO)C(=O)OC [UNC3866, methyl N^2-(4-(tert-butyl)benzoyl)-L-phenylalanyl-L-alanyl-L-leucyl-N^6,N^6-diethyl-L-lysyl-L-serinate] ({Benzoyl(4-tBu)}-FAL[Lys(Et2)]S-OMe) | showed binding to CBX7 | did not have any effect | more limited impact | 41.7 ± 2.24 µM | either no or a mild effect | negligible enhancement | silent allosteric modulator (SAM) | 1.5 | fold more potent than fragments of the endogenous H3K27me3 peptide [1]: > 100 fold; mESC viability upon compound treatment [7]: non-toxic
COC(=O)[C@H](CO)NC(=O)[C@H](CCCCN(C)C1CC2CCC1C2)NC(=O)[C@H](CC(C)C)NC(=O)[C@H](C)NC(=O)[C@H](Cc1ccccc1)NC(=O)c1ccc(C(C)(C)C)cc1 (stereo partly drawn) [UNC4976, methyl N^6-(bicyclo[2.2.1]heptan-2-yl)-N^2-(4-(tert-butyl)benzoyl)-L-phenylalanyl-L-alanyl-L-leucyl-N^6-methyl-L-lysyl-L-serinate] ({Benzoyl(4-tBu)}-FAL[Lys(Me,2-norbornyl)]S-OMe) | showed binding to CBX7 | enhanced FAM-dsDNA binding | substantially reduced | 3.21 ± 0.352 µM | pronounced increase in transcription | significant enhancement | positive allosteric modulator | 4.2 | effect on CBX7 binding to FAM-ANRIL-RNA ([8]; 1:3 ratio of compound to protein titration): promoted enhanced CBX7 binding to RNA; α (factor of enhancement of CBX7 affinity for the RNA probe) [8, 15]: 4.0; β (ratio of FP factors between [RNA:CBX7:UNC] and [RNA:CBX7]) [8, 15]: 1.1; selectivity for CBX4/7 over CBX6 [9]: 9 fold; selectivity for CBX4/7 over CBX2 [10]: 28 fold; affinity for CBX4 and CBX7 compared [11]: equipotent affinity; fold more potent than UNC3866 in the CBX7 reporter cell line ([4]; EC50 ratio versus UNC3866): ~ 14 fold and 14 fold; fold higher expression than UNC3866 treatment at the same concentration ([5]; HEK293, in some cases): 8 fold; derepression of the GFP reporter gene / maintenance of Polycomb silencing [12]: enhanced; change of fluorescence polarization on compound titration ([6]; 30 μM CBX7 chromodomain, 100 nM FAM-dsDNA): increased polarization; mESC viability upon compound treatment ([7]; at 100 μM): weak toxicity; selectivity for CBX4/7 over CDYL2 [13]: 8 fold; reduction in SUZ12 binding and H3K27me3 [14]: only a mild or insignificant reduction
